From ChEMBL document CHEMBL5032526 (Eur J Med Chem, 2021)

Columns and labels:
Ebolavirus [1] = test: Antiviral activity against Ebola virus constitutively expressed firefly infected in human Huh-7 cells expressing pretreated for 1 hrs followed by viral infection and measured after 24 hrs by dual luciferase reporter assay; assay type: functional, organism-based; conditions: Orthoebolavirus
Method in brief: (§1)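 Huh-7 cells were transfected in suspension with EBOV VP35, NP, VP30 and L plasmids plus constitutive firefly (ce-FF). At 24 h, compounds were added in triplicate (0-50 µM, 2-fold series) for 1 h before trVLP infection.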

SARS-CoV-2 [2] = test: Antiviral activity against SARS Cov-2 USA/WA1/2020 infected in Vero E6 cells assessed as reduction in virus-induced cytopathic effect preincubated for 1 hr followed by viral infection and measured after 48 hrs post infection; assay type: functional, organism-based; conditions: Severe acute respiratory syndrome coronavirus 2, USA/WA1/2020, Vero C1008
[3] = Selectivity index, ratio of CC50 for human Huh-7 cells to IC50 for Antiviral activity against Ebola virus trVLP infected in human Huh-7 cells; assay type: toxicity, cell-based; conditions: read-out: Ratio CC50/IC50
Huh-7 = test: (§2) Cytotoxicity against human Huh-7 cells assessed as reduction in cell viability measured after 24 hrs by CellTiter-Glo analysis; assay type: cell-based; conditions: huh-7, 24 h
Ebolavirus [4] = test: Antiviral activity against Ebola virus trVLP infected in human Huh-7 cells pretreated for 1 hrs followed by viral infection and measured after 24 hrs by dual luciferase reporter assay; assay type: functional, organism-based; conditions: Orthoebolavirus; method in brief: as §1
SARS-CoV-2 [5] = test: Antiviral activity against SARS Cov-2 USA_WA1/2020 infected in human Calu-3 cells measured upto 72 hrs by qRT-PCR method; assay type: functional, organism-based; conditions: Severe acute respiratory syndrome coronavirus 2, USA_WA1/2020, Calu-3, 72 h
[6] = Metabolic stability in human plasma assessed as drug degradation at 10 uM after 1 hr by LC-QTOF-MS analysis; assay type: ADME, cell-free; conditions: read-out: Drug degradation
Method in brief: (§3)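 Compound (10 µM) was incubated in human plasma at 37 °C, with aliquots taken from 0 to 24 h. Proteins were precipitated with cold ethanol (30 min, -20 °C), and samples were centrifuged and concentrated. Analysis was by LC-QTOF-MS with a ±0.1 m/z EIC window, and % digestion was calculated from peak area relative to 0 min.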

SARS-CoV-2 [7] = test: Antiviral activity against SARS Cov-2 USA_WA1/2020 infected in HAE cells measured upto 72 hrs by qRT-PCR method; assay type: functional, organism-based; conditions: Severe acute respiratory syndrome coronavirus 2, USA_WA1/2020, HAE
[8] = as §2; assay type: cell-based; conditions: Huh-7 cells
Ebolavirus [9] = test: Antiviral activity against wild type Ebola virus infected in human HeLa cells assessed as reduction in viral infection measured after 24 hrs by Hoechst 33342 staining based microscopic analysis; assay type: functional, organism-based; conditions: Orthoebolavirus
[10] = (§4) Cytotoxicity against human Calu-3 cells assessed as reduction in cell viability after 48 hrs by Cell-Tox green based fluorescence assay; conditions: Calu-3 cells
Method in brief: (§5)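 Calu3 cells (1 x 10^4) were plated and exposed 24 h later to 3-fold serial compound dilutions. At 48 h, CellTox Green fluorescence was read, and CC50 was fitted by four-parameter nonlinear regression.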

[11] = Metabolic stability in human plasma assessed as compound remaining at 10 uM after 2 hrs by LC-QTOF-MS analysis; assay type: ADME, cell-free; method in brief: as §3
SARS-CoV-2 [12] = test: Antiviral activity against SARS coronavirus 2 USA/WA1/2020 infected in Calu-3 cells assessed as reduction in virus-induced cytopathic effect preincubated for 1 hr followed by viral infection and measured after 48 hrs; assay type: functional, organism-based; conditions: Severe acute respiratory syndrome coronavirus 2, USA/WA1/2020, Calu-3
[13] = Selectivity index, ratio of CC50 for African green monkey Vero E6 cells to IC50 for Antiviral activity against SARS coronavirus 2 USA/WA1/2020 infected in Vero E6 cells assessed as reduction in virus-induced cytopathic effect; assay type: toxicity, cell-based, Vero C1008; conditions: read-out: Ratio CC50/IC50
[14] = Selectivity index, ratio of CC50 for human Huh-7 cells to IC50 for Antiviral activity against Ebola virus constitutively expressed firefly; assay type: toxicity; conditions: read-out: Ratio CC50/IC50
[15] = Selectivity index, ratio of CC50 for human Calu-3 cells to IC50 for Antiviral activity against SARS coronavirus 2 USA/WA1/2020 infected in human Calu3 cells assessed as reduction in virus-induced cytopathic effect; assay type: toxicity, cell-based; conditions: read-out: Ratio CC50/IC50
Calu-3 = test: as §4; conditions: calu-3, 48 h; method in brief: as §5
[16] = Metabolic stability in human plasma assessed as compound remaining at 10 uM after 4 hrs by LC-QTOF-MS analysis; assay type: ADME, cell-free; conditions: read-out: Stability; method in brief: as §3

Row | SMILES | IC50 (Ebolavirus [1]) | IC50 (SARS-CoV-2 [2]) | selectivity ratio [3] | CC50 (Huh-7) | IC50 (Ebolavirus [4]) | EC50 (SARS-CoV-2 [5]) | metabolised at 1 h, 10 µM [6] | EC50 (SARS-CoV-2 [7]) | CC50 at 24 h [8] | IC50 (Ebolavirus [9]) | CC50 at 48 h [10] | remaining at 2 h, 10 µM ([11]; read-out: Stability) | IC50 (SARS-CoV-2 [12]) | selectivity ratio [13] | selectivity ratio [14] | selectivity ratio [15] | CC50 (Calu-3) | remaining at 4 h, 10 µM [16] | Stability ([11]; 2 h, 10 µM)
1 | CCSCCCCCCCCCCCC(=O)O | > 50 µM | > 50 µM | > 50 | > 50 µM | > 50 µM | – | – | – | – | – | – | – | – | – | – | – | – | – | –
2 | CCCCCCCCCCOCCC(=O)O | > 50 µM | > 50 µM | > 50 | > 50 µM | > 50 µM | – | – | – | – | – | – | – | – | – | – | – | – | – | –
3 | CCC(CC)COC(=O)[C@H](C)N[P@](=O)(OC[C@H]1O[C@@](C#N)(c2ccc3c(N)ncnn23)[C@H](O)[C@@H]1O)Oc1ccccc1 | 24 µM | 0.85 µM | – | – | 0.32 µM | 0.28 µM | 13% | 0.01 µM | > 50 µM | 1 µM | > 50 µM | 47% | 0.06 µM | – | – | – | – | – | –
4 | CCSCCCCCCCCCCCC(=O)O[C@@H]1[C@H](O)[C@@H](CO[P@@](=O)(N[C@H](C)C(=O)OCC(CC)CC)Oc2ccccc2)O[C@@]1(C#N)c1ccc2c(N)ncnn12 | 29 µM | 3.5 µM | 164 | 41 µM | 0.25 µM | – | – | – | – | – | – | – | – | > 14.2 | 1.41 | – | – | – | –
5 | CCCCCCCCCCOCCC(=O)O[C@@H]1[C@H](O)[C@@H](CO[P@@](=O)(N[C@H](C)C(=O)OCC(CC)CC)Oc2ccccc2)O[C@@]1(C#N)c1ccc2c(N)ncnn12 | 36 µM | 4.6 µM | 50 | 15 µM | 0.3 µM | – | – | – | – | – | – | – | – | > 10.9 | 0.417 | – | – | – | –
6 | CCCCCCCCCCOCCC(=O)O[C@H]1[C@@H](O)[C@](C#N)(c2ccc3c(N)ncnn23)O[C@@H]1CO[P@@](=O)(N[C@H](C)C(=O)OCC(CC)CC)Oc1ccccc1 | 14 µM | 2 µM | 46.3 | 7.4 µM | 0.16 µM | – | – | – | – | – | – | – | 0.18 µM | > 25.6 | 0.529 | > 191 | 34.3 µM | – | –
7 | CCCCCCCCCCCCCCCC(=O)O[C@@H]1[C@H](O)[C@@H](CO[P@@](=O)(N[C@H](C)C(=O)OCC(CC)CC)Oc2ccccc2)O[C@@]1(C#N)c1ccc2c(N)ncnn12 | > 50 µM | – | > 6.94 | > 50 µM | 7.2 µM | – | – | – | – | – | – | – | 3.6 µM | – | – | > 13.9 | > 50 µM | – | –
8 | CCC(CC)COC(=O)[C@@H](C)N[P@](=O)(OC[C@H]1O[C@@](C#N)(c2ccc3c(N)ncnn23)[C@H](O)[C@@H]1OC(=O)CCCCCCCCCCCN=[N+]=[N-])Oc1ccccc1 | > 50 µM | 3 µM | 44.4 | 20 µM | 0.45 µM | – | – | – | – | 0.83 µM | – | – | 0.51 µM | > 16.6 | – | > 98 | > 50 µM | 77.9% | Stable
9 | CCCCCCCCCCCCCCCC(=O)O[C@H]1[C@@H](O)[C@](C#N)(c2ccc3c(N)ncnn23)O[C@@H]1CO[P@@](=O)(N[C@H](C)C(=O)OCC(CC)CC)Oc1ccccc1 | > 50 µM | – | > 172 | > 50 µM | 2.9 µM | – | – | – | – | – | – | – | 1.6 µM | – | – | > 32.3 | > 50 µM | – | –
10 | CCCCCCCCCCCCCC(=O)O[C@H]1[C@@H](OC(=O)CCCCCCCCCCCCC)[C@](C#N)(c2ccc3c(N)ncnn23)O[C@@H]1CO[P@@](=O)(N[C@H](C)C(=O)OCC(CC)CC)Oc1ccccc1 | > 50 µM | 31 µM | > 4.13 | > 50 µM | 12.1 µM | – | – | – | – | – | – | – | – | > 1.59 | – | – | – | – | –
11 | [N-]=[N+]=NCCCCCCCCCCCC(=O)O | > 50 µM | > 50 µM | > 50 | > 50 µM | > 50 µM | – | – | – | – | – | – | – | – | – | – | – | – | – | –
12 | CCC(CC)COC(=O)[C@@H](C)N[P@](=O)(OC[C@H]1O[C@@](C#N)(c2ccc3c(N)ncnn23)[C@H](OC(=O)CCCCCCCCCCCN=[N+]=[N-])[C@@H]1O)Oc1ccccc1 | > 50 µM | 4.6 µM | 54 | – | 0.5 µM | – | – | – | 27 µM | 0.19 µM | – | – | – | > 10.9 | – | – | – | – | –
13 | CCCCCCCCCCCCCC(=O)O[C@H]1[C@@H](O)[C@](C#N)(c2ccc3c(N)ncnn23)O[C@@H]1CO[P@@](=O)(N[C@H](C)C(=O)OCC(CC)CC)Oc1ccccc1 | > 50 µM | 2.3 µM | > 70.4 | > 50 µM | 0.71 µM | – | – | – | – | – | – | – | 0.24 µM | > 22.1 | – | > 208 | > 50 µM | – | –
14 | CCCCCCCCCCCCCC(=O)O[C@@H]1[C@H](O)[C@@H](CO[P@@](=O)(N[C@H](C)C(=O)OCC(CC)CC)Oc2ccccc2)O[C@@]1(C#N)c1ccc2c(N)ncnn12 | > 50 µM | 2.4 µM | > 74.6 | > 50 µM | 0.67 µM | – | – | – | – | – | – | – | 0.29 µM | > 20.7 | – | > 172 | > 50 µM | – | –
15 | CCSCCCCCCCCCCCC(=O)O[C@H]1[C@@H](O)[C@](C#N)(c2ccc3c(N)ncnn23)O[C@@H]1CO[P@@](=O)(N[C@H](C)C(=O)OCC(CC)CC)Oc1ccccc1 | > 50 µM | 2.4 µM | 82.1 | 23 µM | 0.28 µM | – | – | – | – | – | – | – | 0.25 µM | > 20.5 | – | > 200 | > 50 µM | – | –
16 | CCCCCCCCCCCCCC(=O)O [MYRISTIC ACID] | > 50 µM | > 50 µM | > 50 | > 50 µM | > 50 µM | – | – | – | – | – | – | – | – | – | – | – | – | – | –
